Assay results from ChEMBL document CHEMBL6153049, “Functionalized regioisomers of the natural product phenazines myxin and iodinin as potent inhibitors of Mycobacterium tuberculosis and human acute myeloid leukemia cells” (Eur J Med Chem, 2025).

Legend:
Type in all cases: functional, organism-based
Details in all cases: 168 h
[1] = tested on: Mycobacterium tuberculosis; assay: Antimycobacterial activity against INH-resistant Mycobacterium tuberculosis expressing katG+ assessed as bacterial growth inhibition measured after 1 week by MABA assay
Procedure, shortened: (§1)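 Colonies grown on 7H10+OADC agar at 37 °C, then to mid-log in 7H9+OADC; about 4×10^5 CFU/mL inoculated into 7H9 with escalating compound concentrations. Incubated 37 °C for 1 week, then resazurin (0.6 mM in PBS) mixed 8:5 with 20 % Tween 80 was added and incubated overnight at 37 °C. Fluorescent resorufin read-out gave IC50.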

[2] = tested on: Mycobacterium tuberculosis; assay: Antimycobacterial activity against Rifampicin-resistant Mycobacterium tuberculosis expressing rpoB+ assessed as bacterial growth inhibition measured after 1 week by MABA assay; procedure, shortened: as §1
[3] = tested on: Mycobacterium tuberculosis; assay: Antimycobacterial activity against INH-resistant Mycobacterium tuberculosis expressing inhA+ assessed as bacterial growth inhibition measured after 1 week by MABA assay; procedure, shortened: as §1

Structure (SMILES) | IC50 [1] [nM] | IC50 [2] [nM] | IC50 [3] [nM]
[O-][n+]1c2cccc(O)c2[n+]([O-])c2cccc(O)c21 | 70 |  | 
COc1cccc2c1[n+]([O-])c1cccc(O)c1[n+]2[O-] | 62.5 | 62.5 | 62.5
[O-][n+]1c2ccccc2[n+]([O-])c2c(O)cccc21 | 50 |  | 
CCOCOc1cc(OC)c2c(c1)[n+]([O-])c1ccccc1[n+]2[O-] | 62.5 | 31.2 | 31.2
[O-][n+]1c2ccccc2[n+]([O-])c2c(O)cc(O)cc21 | 500 | 1000 | 125
COc1cc(O)c2c(c1)[n+]([O-])c1ccccc1[n+]2[O-] | 62.5 | 62.5 | 16
CCOC(=O)COc1cc(O)c2c(c1)[n+]([O-])c1ccccc1[n+]2[O-] | 250 | 250 | 62.5
CCOC(=O)COc1cc(OC)c2c(c1)[n+]([O-])c1ccccc1[n+]2[O-] | 250 | 250 | 250
CC(=O)Oc1cc(O)c2c(c1)[n+]([O-])c1ccccc1[n+]2[O-] | 1000 | 1000 | 500
CCOc1cc(O)c2c(c1)[n+]([O-])c1ccccc1[n+]2[O-] | 62.5 | 62.5 | 4
COc1cccc2c1[n+]([O-])c1ccccc1[n+]2[O-] | 125 | 125 | 125
COc1cc(OC(C)=O)c2c(c1)[n+]([O-])c1ccccc1[n+]2[O-] | 125 | 250 | 125
CCOCOc1cc(O)c2c(c1)[n+]([O-])c1ccccc1[n+]2[O-] | 62.5 | 31.2 | 4
COc1cc(OC)c2c(c1)[n+]([O-])c1ccccc1[n+]2[O-] | 125 | 125 | 125
COCOc1cc(O)c2c(c1)[n+]([O-])c1ccccc1[n+]2[O-] | 125 | 125 | 125
